Screening data as filed in PubChem.
COUP-TFII inh: NR2F2 transcriptional activity inhibitors, primary screen, cell-based, luciferase reporter, HEK293T, luminescence; inhibition, % at 8.6 µM; COUP transcription factor 2 (Homo sapiens), P24468; actives 0.7% (n = 370,000); HEK293T NGFI-A luciferase reporter;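 active means inhibition above a per-plate cutoff, mean inhibition of test wells between control levels plus 3 SD, cut at about 38% in these data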;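 further: cells cotransfected with COUP-TFII expression vector driving the NGFI-A reporter; 0% = median of COUP-TF2 test wells and 100% = reporter-only cells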
SMARCA2 act: SMARCA2 (BRM) function activators, primary screen, cell-based, luminescence, high throughput. MG213 cells, MMTV-luciferase reporter, dexamethasone, overnight. actives 1% (n = 370,000). activation, % at 9.1 µM. AID 652017, 2013; in the data active means activation above about 7.8%;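 further: 0% = vehicle wells and 100% = reference activator wells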
GalR3 antagonist: GalR3 antagonists in HEK293 cells, primary screen, cell-based, fluorescence readout; actives 0.44% (n = 360,000); inhibition, % at 3 µM; Galanin receptor type 3 (Homo sapiens), O60755; HEK293 GalR3-CNG cAMP membrane potential fluorescence; galR3 body fused to GalR1 C-terminus;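 active means inhibition above the screen-wide average plus 3 SD, cut at about 13% in these data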;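 further: forskolin and galanin both at EC90 stimulate the cells; cAMP rise reported by CNG channel membrane potential dye signal; 0% = forskolin plus galanin with DMSO and 100% = forskolin alone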
NR2E3 ag-1: NR2E3 agonists in two-hybrid cells, primary screen, cell-based, luminescence, CHO-S, Gal4-NCOR/VP16-NR2E3; luciferase; Photoreceptor-specific nuclear receptor (Homo sapiens), Q9Y5X4; actives 0.35% (n = 360,000); AID 602229, 2012; inhibition of corepressor binding, % at 3.98 µM;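 active means inhibition above the mean of all tested compounds plus 3 SD, cut at about 70% in these data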;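 further: 0% = DMSO with NR2E3 transfected cells and 100% = cells lacking NR2E3 construct; higher means lower luciferase signal from less NR2E3 corepressor binding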
Target sequence (Q9Y5X4 whole entry, looked up, the tested form may be a part): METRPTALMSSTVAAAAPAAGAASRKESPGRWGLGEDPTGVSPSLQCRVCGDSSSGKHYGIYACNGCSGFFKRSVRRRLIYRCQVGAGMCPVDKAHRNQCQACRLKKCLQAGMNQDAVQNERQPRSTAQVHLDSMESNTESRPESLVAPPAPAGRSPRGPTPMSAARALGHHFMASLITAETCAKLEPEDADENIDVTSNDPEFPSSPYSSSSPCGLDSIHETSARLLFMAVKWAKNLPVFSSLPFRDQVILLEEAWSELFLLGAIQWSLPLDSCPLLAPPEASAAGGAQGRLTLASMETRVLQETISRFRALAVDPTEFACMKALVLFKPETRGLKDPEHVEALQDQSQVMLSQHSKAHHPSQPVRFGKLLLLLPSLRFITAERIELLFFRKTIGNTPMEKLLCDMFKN
NR2E3 ag-2: inhibitors of NR2E3-RetCOR corepressor binding, primary screen, NR2E3 agonist project, biochemical, TR-FRET, GST-NR2E3, biotin-RetCOR; actives 0.12% (n = 320,000); AID 2300, 2010; inhibition of corepressor binding, % at 4.78 µM; Photoreceptor-specific nuclear receptor (Homo sapiens), Q9Y5X4; 1536-well;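 active means percent inhibition above the cutoff of mean plus 3 SD of all tested compounds, set per screening campaign, cut at about 20% in these data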;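 further: 0% = DMSO wells and 100% = biotin wells as full block of FRET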
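Material: NR2E3–RetCOR corepressor complex / Amount: 1.35 nM GST-NR2E3 / Medium: Tris pH 7.5 / Compound: single nominal compound dose of 4.8 µM / Incubation: 5 h at 4 °C / Technique: TR-FRET, Eu(K)-anti-GST donor, streptavidin-D2 acceptor, ex 340, em 617/671 nm / Read-out basis: percent loss of FRET ratio relative to control wells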
SMARCA2 conf: SMARCA2 (BRM) function activators, confirmation, cell-based, luminescence, triplicate; activation, % at 9.1 µM; MG213 cells, MMTV-luciferase with dexamethasone, overnight; MG213 cells expressing E1A, Rb sequestered; DMSO wells 0%, reference activator 100%; actives 30% (n = 3,500); shares compounds with SMARCA2 act;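 active means activation above its plate's cutoff, the mean activation of tested wells plus 3 SD, cut at about 7.9% in these data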
VP16 Luc act: GAL4-VP16 luciferase reporter activation, counter-screen for SMARCA2 (BRM) activator project, cell-based, pG5luc, luminescence, high throughput | shares compounds with SMARCA2 act | HEK293 GAL4-VP16 pG5luc reporter; scaled: DMSO wells 0%, SAHA wells 100% | activation, % at 9.1 µM | actives 41% (n = 3,500);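 active means activation above the solvent-only control well mean plus 3 SD, averaged across control plates, cut at about 5.2% in these data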
Active calls of the source: *; x = not tested or not shown. Only some compounds are listed: those with a hit (about 2.2% of all), similar ones and a draw of the others.

SMILES	COUP-TFII inh	SMARCA2 act	GalR3 antagonist	NR2E3 ag-1	NR2E3 ag-2	SMARCA2 conf	VP16 Luc act
O=[N+]([O-])c1ccc(N/N=C/C=C/c2ccco2)cc1	-32	8.2*	-6	-92	-5	3	6.5*
COC(=O)C1CCN(C(=O)c2oc3c(Cl)cc(C)cc3c2C)CC1	-21	9.1*	-6	-123	-4	7	11*
CC(/C=N/NC(=O)c1ccco1)=C\c1ccccc1	-28	9.4*	-7	-108	0	11*	6.1*
CC1CCc2c(sc(NC(=O)CSc3nnc(-c4ccccc4)o3)c2C#N)C1 (stereo not drawn)	-17	9.9*	-3	-9	1	-3	1
COc1cccc(-n2c(CN3CCN(Cc4ccccc4)CC3)nc3ccc([N+](=O)[O-])cc3c2=O)c1	8	12*	1	x	-4	5	1
O=C(c1cccnc1)N(Cc1ccccc1)C(c1ccccc1)c1nc2ccccc2[nH]1 (stereo not drawn)	-10	2	-8	-33	x	x	x
O=C(OC12CCCN(C1)/C(=C/c1ccc(Cl)cc1)C2)c1ccccc1 (stereo not drawn)	26	-1	x	x	x	x	x
Cc1ccc2nc(SCn3nnc4ccccc4c3=O)[nH]c2c1	-46	8.4*	2	-122	-5	8.1*	13*
CCOC(=O)C(=NO)C1=CSC2=NNC(C)(C)N12	0	9.2*	-2	8	x	-1	1
Cc1nn(-c2ccccc2)c(C)c1C(=O)NCCc1ccc(Cl)cc1	1	1	-1	0	1	x	x
C[C@@H]1CCN(C2CC2)S(=O)(=O)c2c(cccc2N2CCC[C@@H]2CO)O1	9	0	x	x	x	x	x
Cc1ccc(CSc2nn3c(=O)c(C)nnc3s2)cc1	-6	8.6*	-9	-4	2	2	1
C=CCOn1c(=O)c(-c2ccccc2)[n+]([O-])c2ccccc21	-7	-3	-2	-1	-1	x	x
Cc1cn([C@H]2C[C@H](O)[C@@H](/C=C/C(=O)NCc3ccco3)O2)c(=O)[nH]c1=O	-16	10*	-7	9	x	-1	1
CCCCCCN[C@H]1CCC2C3CC=C4C[C@@H](O)CC[C@]4(C)C3CC[C@@]21C (stereo partly drawn)	1	11*	-6	38	x	9.7*	1
CC(C)c1ccc(S(=O)(=O)/N=C2/C=C(Sc3ncn[nH]3)C(=O)c3ccccc32)cc1	x	x	x	67	7	x	x
CCN(CC)CCNC(=O)Cc1c(C(=O)O)n(C)c2ccccc12	-9	9.5*	-5	-10	-2	-1	0
CCOCC(=O)Nc1nc2ccc(C)cc2s1	-40	6	-6	-97	2	x	x
Cc1cc(NC(=O)c2ccccc2[N+](=O)[O-])ccc1Br	-36	8.2*	1	-22	-4	13*	6.3*
COc1ccc(C(=O)NC2CCCCC2)cc1S(=O)(=O)N1CCOCC1	11	15*	-8	-36	5	-2	-1
CC(=O)Nc1ccc(OCC(O)Cn2c3ccccc3c3ccccc32)cc1 (stereo not drawn)	-25	-5	-2	-4	5	x	x
CCCCCCCCNS(=O)(=O)CC1NCc2cc(F)ccc21 (stereo not drawn)	16	-4	x	x	x	x	x
COC(=O)[C@H](Cc1ccccc1)N(Cc1cn(Cc2ccccc2)nn1)S(=O)(=O)c1ccccc1Br	1	-6	x	x	x	x	x
CCOC(=O)Nc1ccc2c(C)cc(=O)oc2c1	-60	11*	-6	-85	5	2	8.7*
CC(C)(C)c1ccc(-c2nnc3sc(COc4ccccc4)nn23)cc1	-10	4	x	x	x	x	x
